According to ChEMBL document CHEMBL1140039, “Aglycone exploration of C-arylglucoside inhibitors of renal sodium-dependent glucose transporter SGLT2” (Bioorg Med Chem Lett, 2008):

Experiments:
Mus musculus = assay: Effect on glucose concentration in Swiss Webster mouse urine at 0.3 mg/kg, iv; type: ADME, organism-based; set-up: dose 0.3 mg/kg, route intravenous; conditions: in vivo
Procedure, shortened: (§1)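 Fasted male rats or mice were anesthetized with i.p. ketamine:xylazine (.001 mL/g), and the bladder was cannulated via an abdominal incision. Drug was given intravenously. Urine was collected over 60 min in 10-min intervals and assayed for glucose concentration.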

Rattus norvegicus = assay: Effect on glucose concentration in Sprague-Dawley rat urine at 1 mg/kg, iv; type: ADME, organism-based; set-up: dose 1 mg/kg, route intravenous; conditions: in vivo; procedure, shortened: as §1
Liver microsomes = assay: Metabolic stability in Sprague-Dawley rat liver microsomes at 10 uM
[1] = biological target: T1, Sodium/glucose cotransporter 2 (Homo sapiens, UniProt P31639); assay: Inhibition of human SGLT2 expressed in Xenopus oocyte assessed as [14C]alpha-methyl glucopyranoside uptake
T1 sequence (P31639 whole entry): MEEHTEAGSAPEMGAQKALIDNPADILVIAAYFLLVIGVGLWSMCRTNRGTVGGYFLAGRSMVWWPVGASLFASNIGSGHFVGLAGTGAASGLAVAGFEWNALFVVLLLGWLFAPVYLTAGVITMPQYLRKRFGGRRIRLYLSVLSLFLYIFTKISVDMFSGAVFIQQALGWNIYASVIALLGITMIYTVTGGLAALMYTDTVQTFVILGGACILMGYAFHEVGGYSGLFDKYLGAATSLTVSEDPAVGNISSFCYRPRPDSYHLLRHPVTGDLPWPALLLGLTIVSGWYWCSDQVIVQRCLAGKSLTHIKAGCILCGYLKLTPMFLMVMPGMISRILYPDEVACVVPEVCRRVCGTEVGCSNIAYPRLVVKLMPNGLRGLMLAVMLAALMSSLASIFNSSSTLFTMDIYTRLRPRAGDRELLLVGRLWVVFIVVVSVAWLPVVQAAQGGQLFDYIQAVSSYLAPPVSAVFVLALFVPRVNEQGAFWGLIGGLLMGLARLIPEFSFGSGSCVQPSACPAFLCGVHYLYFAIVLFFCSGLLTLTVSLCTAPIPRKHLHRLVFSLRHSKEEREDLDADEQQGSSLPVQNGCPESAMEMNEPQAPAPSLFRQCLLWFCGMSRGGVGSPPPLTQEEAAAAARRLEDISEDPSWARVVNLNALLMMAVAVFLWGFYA

Homo sapiens = organism: Homo sapiens; assay: Selectivity for human SGLT2 over human SGLT1 expressed in Xenopus oocyte

| urinary glucose (Mus musculus) [mg/dL] | urinary glucose (Rattus norvegicus) [mg/dL] | Stability (Liver microsomes) | EC50 [1] [nM] | Selectivity ratio (Homo sapiens) | SMILES |
| --- | --- | --- | --- | --- | --- |
| 600 | 230 | Stable |  |  | Cc1ccc(Cc2cccc([C@@H]3O[C@H](CO)[C@@H](O)[C@H](O)[C@H]3O)c2)cc1 |
|  |  |  | 50 | 4 | Cc1cc(O)c(C(=O)CCc2ccc3occc3c2)c(O[C@@H]2O[C@H](CO)[C@@H](O)[C@H](O)[C@H]2O)c1 |
